{
  "source": "ChEMBL document CHEMBL4613280",
  "about": "“Development of Pyrazolo[3,4-d]pyrimidine Kinase Inhibitors as Potential Clinical Candidates for Glioblastoma Multiforme” (ACS Med Chem Lett, 2020)",
  "key": {"[1]": {"species_on_record": "Homo sapiens", "assay": "Cytotoxicity against human GIN28 cells assessed as reduction in cell viability at 5 ug/ml measured after 48 hrs using compound dissolved in DMSO by Prestoblue assay", "type": "functional, cell-based", "procedure,_shortened": "(§1)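 Inhibitor either dissolved in DMSO, inkjet-printed into polymer, or suspended in PBS, then diluted in DMEM. Polymer-alone and untreated controls included. Viability read by PrestoBlue after 48 h, mean ± SD.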"}, "[2]": {"species_on_record": "Homo sapiens", "assay": "Cytotoxicity against human GIN28 cells assessed as cell viability at 5 ug/ml measured after 48 hrs using compound suspended in PBS by Prestoblue assay", "type": "functional, cell-based", "procedure,_shortened": "as §1"}, "[3]": {"species_on_record": "Homo sapiens", "assay": "Induction of necrosis in human GIN28 cells assessed as induction of nuclear membrane permeability at 12.5 uM measured after 48 hrs by Hoechst 33342/propidium iodide staining based fluorescence microscopy analysis", "type": "functional, cell-based", "procedure,_shortened": "(§2)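 Cells dosed 48 h with 12.5 μM inhibitor, with 70% ethanol or DMEM (negative) as controls. Nuclei then double-stained with Hoechst 33342 and propidium iodide and examined by fluorescence microscopy.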"}, "[4]": {"species_on_record": "Homo sapiens", "assay": "Induction of necrosis in human GIN8 cells assessed as induction of nuclear membrane permeability at 12.5 uM measured after 48 hrs by Hoechst 33342/propidium iodide staining based fluorescence microscopy analysis", "type": "functional, cell-based", "procedure,_shortened": "as §2"}, "[5]": {"species_on_record": "Homo sapiens", "assay": "Induction of apoptotic death in human GCE28 cells assessed as nuclear fragmentation at 12.5 uM measured after 48 hrs by Hoechst 33342/propidium iodide staining based fluorescence microscopy analysis", "type": "functional, cell-based", "procedure,_shortened": "as §2"}, "[6]": {"species_on_record": "Homo sapiens", "assay": "Induction of apoptotic death in human GIN8 cells assessed as nuclear fragmentation at 12.5 uM measured after 48 hrs by Hoechst 33342/propidium iodide staining based fluorescence microscopy analysis", "type": "functional, cell-based", "procedure,_shortened": "as §2"}, "[7]": {"assay": "Cytotoxicity against human GIN8 cells derived from invasive region of GBM patient assessed as reduction in cell viability measured after 48 hrs by Prestoblue assay", "type": "functional, cell-based", "procedure,_shortened": "(§3)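 Compounds diluted in DMEM containing 10% FBS and applied for 48 h. Viability read by PrestoBlue. IC50 calculated from three independent experiments, mean ± SE. Two-way ANOVA with Dunnett's multiple comparisons test.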"}, "[8]": {"assay": "Apparent water solubility of the compound in PBS formulated with 900 ug/ml of polymer Pluronic F-68 at 100 ug/ml by UV-Visible spectral analysis", "type": "physicochemical", "details": "buffer"}, "[9]": {"species_on_record": "Homo sapiens", "assay": "Induction of apoptotic death in human GIN28 cells assessed as presence of apoptotic bodies at 12.5 uM measured after 48 hrs by Hoechst 33342/propidium iodide staining based fluorescence microscopy analysis", "type": "functional, cell-based", "procedure,_shortened": "as §2"}, "[10]": {"assay": "Synergistic cytotoxicity against human GIN28 cells assessed as combination index measured after 48 hrs in presence of 3-(4-chlorophenyl)-1-(2-chloro-2-phenylethyl)pyrazolo[3,4-d]pyrimidin-4-amine by Chou-Talalay assay", "type": "functional", "procedure,_shortened": "(§4)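 Each drug pair dosed at a 1:1 molar ratio on the GBM lines and incubated 48 h. CI computed from three independent IC50 experiments (n = 3), reported as mean ± SD.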"}, "[11]": {"assay": "Additive cytotoxicity against human GIN28 cells assessed as combination index measured after 48 hrs in presence of 2-[[4-(2-phenylethylamino)-1-[styryl]pyrazolo[3,4-d]pyrimidin-6-yl]amino]ethanol by Chou-Talalay assay", "type": "functional", "procedure,_shortened": "as §4"}, "[12]": {"assay": "Cytotoxicity against human GIN28 cells derived from invasive region of GBM patient assessed as reduction in cell viability measured after 48 hrs by Prestoblue assay", "type": "functional, cell-based", "procedure,_shortened": "as §3"}, "[13]": {"assay": "Synergistic cytotoxicity against human GCE28 cells assessed as combination index measured after 48 hrs in presence of 3-(4-chlorophenyl)-1-(2-chloro-2-phenylethyl)pyrazolo[3,4-d]pyrimidin-4-amine by Chou-Talalay assay", "type": "functional", "procedure,_shortened": "as §4"}, "[14]": {"species_on_record": "Homo sapiens", "assay": "Cytotoxicity against human GCE28 cells assessed as cell viability at 5 ug/ml measured after 48 hrs using compound suspended in PBS by Prestoblue assay", "type": "functional, cell-based", "procedure,_shortened": "as §1"}, "[15]": {"assay": "Synergistic cytotoxicity against human GIN8 cells assessed as combination index measured after 48 hrs in presence of 3-(4-chlorophenyl)-1-(2-chloro-2-phenylethyl)pyrazolo[3,4-d]pyrimidin-4-amine by Chou-Talalay assay", "type": "functional", "procedure,_shortened": "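Two kinase inhibitors were combined at a 1:1 molar ratio, diluted in DMEM with 10% FBS, and incubated with the GBM cells for 48 h. Viability was read by PrestoBlue. Combination index values were calculated from three independent IC50 experiments (n = 3) and are reported as mean ± SD.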"}, "[16]": {"species_on_record": "Homo sapiens", "assay": "Induction of apoptotic death in human GIN8 cells assessed as presence of apoptotic bodies at 12.5 uM measured after 48 hrs by Hoechst 33342/propidium iodide staining based fluorescence microscopy analysis", "type": "functional, cell-based", "procedure,_shortened": "as §2"}, "[17]": {"species_on_record": "Homo sapiens", "assay": "Induction of apoptotic death in human GIN28 cells assessed as […] at 12.5 uM measured after 48 hrs by Hoechst 33342/propidium iodide staining based fluorescence microscopy analysis", "type": "functional, cell-based", "procedure,_shortened": "as §2"}, "[18]": {"species_on_record": "Homo sapiens", "assay": "Induction of apoptosis in human GIN28 cells assessed as increase in caspase 3/7 activation at 12.5 uM measured after 48 hrs by CellEvent caspase 3/7 probe based fluorescence analysis", "type": "functional, cell-based", "procedure,_shortened": "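Cells exposed 48 h to compounds diluted in 10% FBS DMEM. Activated caspase-3/7 detected with the CellEvent probe. Staurosporine 10.0 μM served as reference inducer. Mean ± SEM (n = 3). Two-way ANOVA with Dunnett's test.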"}, "[19]": {"species_on_record": "Homo sapiens", "assay": "Cytotoxicity against human GIN8 cells assessed as reduction in cell viability at 5 ug/ml measured after 48 hrs using Tween 80-formulated compound by Prestoblue assay", "type": "functional, cell-based", "procedure,_shortened": "as §1"}, "[20]": {"species_on_record": "Homo sapiens", "assay": "Induction of apoptotic death in human GCE28 cells assessed as […] at 12.5 uM measured after 48 hrs by Hoechst 33342/propidium iodide staining based fluorescence microscopy analysis", "type": "functional, cell-based", "procedure,_shortened": "as §2"}, "[21]": {"assay": "Additive cytotoxicity against human GCE28 cells assessed as combination index measured after 48 hrs in presence of 2-[[4-(2-phenylethylamino)-1-[styryl]pyrazolo[3,4-d]pyrimidin-6-yl]amino]ethanol by Chou-Talalay assay", "type": "functional", "procedure,_shortened": "as §4"}, "[22]": {"species_on_record": "Homo sapiens", "assay": "Cytotoxicity against human GCE28 cells assessed as reduction in cell viability at 5 ug/ml measured after 48 hrs using compound dissolved in DMSO by Prestoblue assay", "type": "functional, cell-based", "procedure,_shortened": "as §1"}, "[23]": {"assay": "Apparent water solubility of the compound in PBS formulated with 900 ug/ml polymer PVPVA at 100 ug/ml by UV-Visible spectral analysis", "type": "physicochemical", "details": "buffer"}, "[24]": {"species_on_record": "Homo sapiens", "assay": "Cytotoxicity against human GIN8 cells assessed as cell viability at 5 ug/ml measured after 48 hrs using compound suspended in PBS by Prestoblue assay", "type": "functional, cell-based", "procedure,_shortened": "as §1"}, "[25]": {"assay": "Apparent water solubility of the compound in PBS formulated with 900 ug/ml polymer Tween 80 at 100 ug/ml by UV-Visible spectral analysis", "type": "physicochemical", "details": "buffer"}, "[26]": {"species_on_record": "Homo sapiens", "assay": "Induction of necrosis in human GCE28 cells assessed as induction of nuclear membrane permeability at 12.5 uM measured after 48 hrs by Hoechst 33342/propidium iodide staining based fluorescence microscopy analysis", "type": "functional, cell-based", "procedure,_shortened": "as §2"}, "[27]": {"species_on_record": "Homo sapiens", "assay": "Induction of apoptotic death in human GIN8 cells assessed as […] at 12.5 uM measured after 48 hrs by Hoechst 33342/propidium iodide staining based fluorescence microscopy analysis", "type": "functional, cell-based", "procedure,_shortened": "as §2"}, "[28]": {"species_on_record": "Homo sapiens", "assay": "Cytotoxicity against human GIN8 cells assessed as reduction in cell viability at 5 ug/ml measured after 48 hrs using Pluronic-F68-formulated compound by Prestoblue assay", "type": "functional, cell-based", "procedure,_shortened": "as §1"}, "[29]": {"species_on_record": "Homo sapiens", "assay": "Induction of apoptotic death in human GIN28 cells assessed as nuclear fragmentation at 12.5 uM measured after 48 hrs by Hoechst 33342/propidium iodide staining based fluorescence microscopy analysis", "type": "functional, cell-based", "procedure,_shortened": "as §2"}, "[30]": {"species_on_record": "Homo sapiens", "assay": "Cytotoxicity against human GCE28 cells assessed as reduction in cell viability at 5 ug/ml measured after 48 hrs using Pluronic-F68-formulated compound by Prestoblue assay", "type": "functional, cell-based", "procedure,_shortened": "as §1"}},
  "note": "Active and inactive are the calls of the source. The rule behind the calls is not given here.",
  "data": [
    {"compound": "ClC(Cn1ncc2c(Nc3cccc(Br)c3)nc(SCCN3CCOCC3)nc21)c1ccccc1", "note": "(stereo not given)", "values": [
      {"measurement": "Activity", "setting": "[1]", "value": "Active"},
      {"measurement": "Activity", "setting": "[2]", "value": "inactive"},
      {"measurement": "Activity", "setting": "[3]", "value": "inactive"},
      {"measurement": "Activity", "setting": "[4]", "value": "inactive"},
      {"measurement": "Activity", "setting": "[5]", "value": "Active"},
      {"measurement": "Activity", "setting": "[6]", "value": "Active"},
      {"measurement": "IC50", "setting": "[7]", "value": 11.2, "unit": "µM"},
      {"measurement": "solubility", "setting": "[8]", "value": "Soluble"},
      {"measurement": "Activity", "setting": "[9]", "value": "Active"},
      {"measurement": "CI", "setting": "[10]", "value": 0.76},
      {"measurement": "CI", "setting": "[11]", "value": 0.9},
      {"measurement": "IC50", "setting": "[12]", "value": 7.7, "unit": "µM"},
      {"measurement": "CI", "setting": "[13]", "value": 0.88},
      {"measurement": "Activity", "setting": "[14]", "value": "inactive"},
      {"measurement": "CI", "setting": "[15]", "value": 0.53},
      {"measurement": "Activity", "setting": "[16]", "value": "Active"},
      {"measurement": "Activity", "setting": "[17]", "value": "Active"},
      {"measurement": "Activity", "setting": "[18]", "value": "Active"},
      {"measurement": "Activity", "setting": "[19]", "value": "Active"},
      {"measurement": "Activity", "setting": "[20]", "value": "Active"},
      {"measurement": "CI", "setting": "[21]", "value": 0.97},
      {"measurement": "Activity", "setting": "[22]", "value": "Active"},
      {"measurement": "solubility", "setting": "[23]", "value": "Soluble"},
      {"measurement": "Activity", "setting": "[24]", "value": "inactive"},
      {"measurement": "solubility", "setting": "[25]", "value": "Soluble"},
      {"measurement": "Activity", "setting": "[26]", "value": "inactive"},
      {"measurement": "Activity", "setting": "[27]", "value": "Active"},
      {"measurement": "Activity", "setting": "[28]", "value": "Active"},
      {"measurement": "Activity", "setting": "[29]", "value": "Active"},
      {"measurement": "Activity", "setting": "[30]", "value": "Active"}
    ]}
  ]
}
